# In ChEMBL document CHEMBL4689842, “EUbOPEN Chemogenomics Library wave 1” (2021):
# Several values for one entry are separate records, joined by “and”; a condition that tells them apart may be missing. Equal values may be shown once.
# Tested on: U2OS
# Assay: Multiplex assay against U2OS
# Assay type: toxicity, cell-based
# Conditions: human
# Method in brief: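 On a CQ1 microscope at 37°C and 5% CO2, live cells were imaged after compound addition. They had been stained at seeding with Hoechst33342, BioTracker Green Microtubule Cytoskeleton Dye, MitoTracker Red and Annexin V Alexa Fluor 680. CellPathfinder machine-learning gating assigned cells to Hoechst high-intensity objects or normal cells, normal cells to healthy, pyknosed or fragmented nuclei, and pyknosed cells to mitotic or apoptotic. Tubulin, mitochondrial-mass and membrane-permeability phenotypes are per cents of healthy-nucleus cells.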
# [1] = 12 h, 1 µM, compound concentration 1 uM, replicate 1
# [2] = 12 h, 1 µM, compound concentration 1 uM, replicate 2
# [3] = 12 h, 10 µM, compound concentration 10 uM, replicate 1
# [4] = 12 h, 10 µM, compound concentration 10 uM, replicate 2
# [5] = 24 h, 1 µM, compound concentration 1 uM, replicate 1
# [6] = 24 h, 1 µM, compound concentration 1 uM, replicate 2
# [7] = 24 h, 10 µM, compound concentration 10 uM, replicate 1
# [8] = 24 h, 10 µM, compound concentration 10 uM, replicate 2
# [9] = 48 h, 1 µM, compound concentration 1 uM, replicate 1
# [10] = 48 h, 1 µM, compound concentration 1 uM, replicate 2
# [11] = 48 h, 10 µM, compound concentration 10 uM, replicate 1
# [12] = 48 h, 10 µM, compound concentration 10 uM, replicate 2
smiles,measurement,setting,value
CCn1c(=O)c(-c2ccc(-c3cncs3)cc2Cl)cc2cnc(Nc3ccc(N4CCN(C)CC4)cc3)nc21,Population Apoptotic (%),[1],57%
same,Population Fragmented Nuclei (%),[1],11%
same,Population Healthy Nuclei (%),[1],77%
same,Population Hoechst High Intensity Objects (%),[1],7%
same,Population Membrane Permeable-Phenotype (%),[1],11%
same,Population Mitochondria Different-Phenotype (%),[1],11%
same,Population Mitotic Cells (%),[1],42%
same,Population Normal (%),[1],92%
same,Population Pyknosed Nuclei (%),[1],11%
same,Population Tubulin-Different-Phenotype (%),[1],7%
same,Total Cell Count,[1],162
same,Population Apoptotic (%),[2],75%
same,Population Fragmented Nuclei (%),[2],9%
same,Population Healthy Nuclei (%),[2],78%
same,Population Membrane Permeable-Phenotype (%),[2],3%
same,Population Mitochondria Different-Phenotype (%),[2],17%
same,Population Mitotic Cells (%),[2],25%
same,Population Tubulin-Different-Phenotype (%),[2],19%
same,Total Cell Count,[2],76
same,Population Apoptotic (%),[3],84%
same,Population Fragmented Nuclei (%),[3],40%
same,Population Healthy Nuclei (%),[3],5%
same,Population Hoechst High Intensity Objects (%),[3],77%
same,Population Membrane Permeable-Phenotype (%),[3],38%
same,Population Mitochondria Different-Phenotype (%),[3],53%
same,Population Mitotic Cells (%),[3],15%
same,Population Normal (%),[3],22%
same,Population Pyknosed Nuclei (%),[3],54%
same,Population Tubulin-Different-Phenotype (%),[3],84%
same,Total Cell Count,[3],177
same,Population Apoptotic (%),[4],11%
same,Population Fragmented Nuclei (%),[4],8%
same,Population Healthy Nuclei (%),[4],79%
same,Population Hoechst High Intensity Objects (%),[4],4%
same,Population Membrane Permeable-Phenotype (%),[4],5%
same,Population Mitochondria Different-Phenotype (%),[4],29%
same,Population Mitotic Cells (%),[4],88%
same,Population Normal (%),[4],96%
same,Population Pyknosed Nuclei (%),[4],12%
same,Population Tubulin-Different-Phenotype (%),[4],15%
same,Total Cell Count,[4],77
same,Population Apoptotic (%),[5],38%
same,Population Fragmented Nuclei (%),[5],10%
same,Population Healthy Nuclei (%),[5],78%
same,Population Hoechst High Intensity Objects (%),[5],4%
same,Population Membrane Permeable-Phenotype (%),[5],6%
same,Population Mitochondria Different-Phenotype (%),[5],6%
same,Population Mitotic Cells (%),[5],61%
same,Population Normal (%),[5],95%
same,Population Pyknosed Nuclei (%),[5],10%
same,Population Tubulin-Different-Phenotype (%),[5],7%
same,Total Cell Count,[5],161
same,Population Apoptotic (%),[6],46%
same,Population Fragmented Nuclei (%),[6],15%
same,Population Healthy Nuclei (%),[6],68%
same,Population Membrane Permeable-Phenotype (%),[6],1%
same,Population Mitochondria Different-Phenotype (%),[6],5%
same,Population Mitotic Cells (%),[6],53%
same,Population Pyknosed Nuclei (%),[6],16%
same,Population Tubulin-Different-Phenotype (%),[6],20%
same,Total Cell Count,[6],74
same,Population Apoptotic (%),[7],97%
same,Population Fragmented Nuclei (%),[7],30%
same,Population Healthy Nuclei (%),[7],0%
same,Population Hoechst High Intensity Objects (%),[7],78%
same,Population Membrane Permeable-Phenotype (%),[7],100%
same,Population Mitochondria Different-Phenotype (%),[7],100%
same,Population Mitotic Cells (%),[7],2%
same,Population Normal (%),[7],21%
same,Population Pyknosed Nuclei (%),[7],69%
same,Population Tubulin-Different-Phenotype (%),[7],100%
same,Total Cell Count,[7],212
same,Population Apoptotic (%),[8],27%
same,Population Fragmented Nuclei (%),[8],14%
same,Population Healthy Nuclei (%),[8],71%
same,Population Hoechst High Intensity Objects (%),[8],3%
same,Population Membrane Permeable-Phenotype (%),[8],7%
same,Population Mitochondria Different-Phenotype (%),[8],23%
same,Population Mitotic Cells (%),[8],72%
same,Population Normal (%),[8],96%
same,Population Pyknosed Nuclei (%),[8],14%
same,Population Tubulin-Different-Phenotype (%),[8],8%
same,Total Cell Count,[8],83
same,Population Apoptotic (%),[9],60%
same,Population Fragmented Nuclei (%),[9],6%
same,Population Healthy Nuclei (%),[9],85%
same,Population Hoechst High Intensity Objects (%),[9],3%
same,Population Membrane Permeable-Phenotype (%),[9],3%
same,Population Mitochondria Different-Phenotype (%),[9],9%
same,Population Mitotic Cells (%),[9],40%
same,Population Normal (%),[9],96%
same,Population Pyknosed Nuclei (%),[9],8%
same,Population Tubulin-Different-Phenotype (%),[9],9%
same,Total Cell Count,[9],186
same,Population Apoptotic (%),[10],50%
same,Population Fragmented Nuclei (%),[10],8%
same,Population Healthy Nuclei (%),[10],79%
same,Population Hoechst High Intensity Objects (%),[10],8%
same,Population Membrane Permeable-Phenotype (%),[10],7%
same,Population Mitochondria Different-Phenotype (%),[10],20%
same,Population Mitotic Cells (%),[10],50%
same,Population Normal (%),[10],92%
same,Population Pyknosed Nuclei (%),[10],12%
same,Population Tubulin-Different-Phenotype (%),[10],23%
same,Total Cell Count,[10],105
same,Population Apoptotic (%),[11],93%
same,Population Fragmented Nuclei (%),[11],31%
same,Population Healthy Nuclei (%),[11],0%
same,Population Hoechst High Intensity Objects (%),[11],80%
same,Population Membrane Permeable-Phenotype (%),[11],25%
same,Population Mitochondria Different-Phenotype (%),[11],25%
same,Population Mitotic Cells (%),[11],6%
same,Population Normal (%),[11],19%
same,Population Pyknosed Nuclei (%),[11],67%
same,Population Tubulin-Different-Phenotype (%),[11],50%
same,Total Cell Count,[11],321
same,Population Apoptotic (%),[12],57%
same,Population Fragmented Nuclei (%),[12],16%
same,Population Healthy Nuclei (%),[12],70%
same,Population Hoechst High Intensity Objects (%),[12],3%
same,Population Membrane Permeable-Phenotype (%),[12],16%
same,Population Mitochondria Different-Phenotype (%),[12],24%
same,Population Mitotic Cells (%),[12],42%
same,Population Normal (%),[12],96%
same,Population Pyknosed Nuclei (%),[12],13%
same,Population Tubulin-Different-Phenotype (%),[12],18%
same,Total Cell Count,[12],125
C[C@H]1Oc2cc(cnc2N)-c2c(nn(C)c2C#N)CN(C)C(=O)c2ccc(F)cc21 [LORLATINIB],Population Apoptotic (%),[1],53% and 37%
same,Population Healthy Nuclei (%),[1],88% and 89%
same,Population Hoechst High Intensity Objects (%),[1],2% and 3%
same,Population Membrane Permeable-Phenotype (%),[1],14%
same,Population Mitochondria Different-Phenotype (%),[1],20% and 32%
same,Population Mitotic Cells (%),[1],46% and 62%
same,Population Normal (%),[1],97% and 96%
same,Population Pyknosed Nuclei (%),[1],6% and 4%
same,Population Tubulin-Different-Phenotype (%),[1],15% and 22%
same,Total Cell Count,[1],195 and 218
same,Population Apoptotic (%),[2],25% and 0%
same,Population Healthy Nuclei (%),[2],84% and 77%
same,Population Hoechst High Intensity Objects (%),[2],11% and 9%
same,Population Membrane Permeable-Phenotype (%),[2],15% and 8%
same,Population Mitochondria Different-Phenotype (%),[2],35% and 38%
same,Population Mitotic Cells (%),[2],75% and 100%
same,Population Normal (%),[2],88% and 90%
same,Population Pyknosed Nuclei (%),[2],10% and 2%
same,Population Tubulin-Different-Phenotype (%),[2],26% and 35%
same,Total Cell Count,[2],129 and 122
same,Population Apoptotic (%),[5],57% and 38%
same,Population Fragmented Nuclei (%),[5],6% and 5%
same,Population Healthy Nuclei (%),[5],86% and 87%
same,Population Hoechst High Intensity Objects (%),[5],2%
same,Population Membrane Permeable-Phenotype (%),[5],11% and 7%
same,Population Mitochondria Different-Phenotype (%),[5],22% and 25%
same,Population Mitotic Cells (%),[5],42% and 61%
same,Population Normal (%),[5],97%
same,Population Pyknosed Nuclei (%),[5],6% and 7%
same,Population Tubulin-Different-Phenotype (%),[5],16% and 28%
same,Total Cell Count,[5],254 and 277
same,Population Apoptotic (%),[6],55% and 21%
same,Population Fragmented Nuclei (%),[6],9% and 18%
same,Population Healthy Nuclei (%),[6],81% and 70%
same,Population Hoechst High Intensity Objects (%),[6],9% and 6%
same,Population Membrane Permeable-Phenotype (%),[6],14% and 8%
same,Population Mitochondria Different-Phenotype (%),[6],33% and 41%
same,Population Mitotic Cells (%),[6],44% and 78%
same,Population Normal (%),[6],90% and 93%
same,Population Pyknosed Nuclei (%),[6],8% and 10%
same,Population Tubulin-Different-Phenotype (%),[6],31%
same,Total Cell Count,[6],140 and 145
